Converted amounts (≈) assume the structure as drawn. The source made the active and inactive calls. The calls are words filed in the database; no cut-off is given here.
Assays:
MCF7 [1] = test: Potency index, ratio of doxorubicin IC50 to test compound IC50 against human MCF7 cells; type: functional
HepG2 [2] = test: Induction of apoptosis in human HepG2 cells assessed as caspase 3/7 activity using DEVD aminoluciferin as substrate at IC50 after 24 hrs by fluorescence assay relative to control; type: functional
Method in brief: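 Caspase 3/7 activation measured with Caspase-Glo 3/7 kit using a luminogenic caspase-cleavable substrate. […] Reported as percent activation, mean ± SEM.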

NFS-60 = test: Induction of caspase-independent apoptosis in mouse NFS60 cells assessed as AIF1 release level using tetramethylbenzidine as substrate incubated for 1 hr by ELISA (reference value: 2.37 +/- 0.035 ng/ml); type: functional
Method in brief: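 Extracts of untreated and treated cells added to anti-AIF1-coated wells. Incubated 1 h with HRP-conjugated antibody, washed, then TMB substrate added. Reaction stopped after 10 min and read at 450 nm. AIF1 reported in ng/mL, mean ± SEM.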

HepG2 [3] = test: Induction of apoptosis in human HepG2 cells assessed as induction of cell shrinkage by phase contrast inverted fluorescence microscopy; type: functional, cell-based
Pseudomonas aeruginosa = test: Antimicrobial activity against Pseudomonas aeruginosa ATCC 27853 incubated for 24 hrs by agar well diffusion assay; type: functional
Method in brief: (§1)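 Nutrient agar spread with 100 µL inoculum: bacteria at 1×10^8 CFU/mL, fungi at 1×10^6 CFU/mL. 10 mm wells loaded with 100 µL of compound in DMSO (final 1 mg/mL). Bacteria incubated 24 h at 37 °C, fungi 48 h at 28 °C. Inhibition zones measured in mm. Ciprofloxacin and fluconazole standards at 1 mg/mL, DMSO negative control.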

MCF7 [4] = test: Induction of apoptosis in human MCF7 cells assessed as necrotic cells level at IC50 incubated for 72 hrs by annexin V/propidium iodide staining based flow cytometry (reference value: 0.48%); type: functional
Staphylococcus aureus [5] = test: Antimicrobial activity against Staphylococcus aureus ATCC 25923 incubated for 24 hrs by agar well diffusion assay; type: functional; method in brief: as §1
Candida albicans [6] = test: Antimicrobial activity against Candida albicans ATCC 90028 incubated for 24 hrs by microdilution assay; type: functional
Method in brief: (§2)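 Two-fold serial dilutions of test solutions made in Mueller Hinton broth and inoculated. Incubated at 37°C for 24 h. MIC taken as the lowest concentration with no growth. Ciprofloxacin is the antibacterial reference, fluconazole the antifungal one, and DMSO the blank.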

Candida albicans [7] = test: Antimicrobial activity against Candida albicans ATCC 90028 incubated for 48 hrs by agar well diffusion assay; type: functional; method in brief: as §1
Escherichia coli [8] = test: Antimicrobial activity against Escherichia coli ATCC 25922 incubated for 24 hrs by agar well diffusion assay; type: functional; method in brief: as §1
Escherichia coli [9] = test: Antimicrobial activity against Escherichia coli ATCC 25922 incubated for 24 hrs by microdilution assay; type: functional; details: ATCC 25922, 24 h; method in brief: as §2
Staphylococcus aureus [10] = test: Antimicrobial activity against Staphylococcus aureus ATCC 25923 incubated for 24 hrs by microdilution assay; type: functional; method in brief: as §2
MCF7 [11] = test: Induction of apoptosis in human MCF7 cells assessed as late apoptotic cells at IC50 incubated for 72 hrs by annexin V/propidium iodide staining based flow cytometry (reference value: 0.01 +/- 0.001%); type: functional
HepG2 [12] = test: Induction of apoptosis in human HepG2 cells assessed as early apoptotic cells level at IC50 incubated for 72 hrs by annexin V/propidium iodide staining based flow cytometry (reference value: 0.05%); type: functional
MCF7 [13] = test: Induction of apoptosis in human MCF7 cells assessed as induction of cell shape loss by phase contrast inverted fluorescence microscopy; type: functional, cell-based
MCF7 [14] = test: Cytotoxicity against human MCF7 cells assessed as cell growth inhibition incubated for 72 hrs by MTT assay; type: functional, cell-based; details: MCF7, 72 h
Method in brief: (§3)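 Cells grown in RPMI-1640 with 10% FBS and seeded at 5×10^3 per well. After 24 h, serial concentrations given for 72 h at 37°C, 5% CO2. Then 5 mg/mL MTT stock added for 3 h, formazan dissolved in DMSO, A570 read. IC50 calculated from the curves.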

Enterococcus faecalis = test: Antimicrobial activity against Enterococcus faecalis ATCC 29212 incubated for 24 hrs by agar well diffusion assay; type: functional; method in brief: as §1
HepG2 [15] = test: Cytotoxicity against human HepG2 cells assessed as cell growth inhibition incubated for 72 hrs by MTT assay; type: functional, cell-based; details: HepG2, 72 h; method in brief: as §3
MCF7 [16] = test: Induction of apoptosis in human MCF7 cells assessed as total apoptotic cells at IC50 incubated for 72 hrs by annexin V/propidium iodide staining based flow cytometry (reference value: 0.48 +/- 0.01%); type: functional

Compound | Ratio IC50 (MCF7 [1]) | Activity (HepG2 [2]) | Activity (NFS-60) | Activity (HepG2 [3]) | diameter of the inhibition zone (DIZ) (Pseudomonas aeruginosa) | Activity (MCF7 [4]) | diameter of the inhibition zone (DIZ) (Staphylococcus aureus [5]) | MIC (Candida albicans [6]) | diameter of the inhibition zone (DIZ) (Candida albicans [7]) | diameter of the inhibition zone (DIZ) (Escherichia coli [8]) | MIC (Escherichia coli [9]) | MIC (Staphylococcus aureus [10]) | Activity (MCF7 [11]) | Activity (HepG2 [12]) | Activity (MCF7 [13]) | IC50 (MCF7 [14]) | diameter of the inhibition zone (DIZ) (Enterococcus faecalis) | IC50 (HepG2 [15]) | Activity (MCF7 [16])
O=C(Cc1ccccc1)OC1(C(=O)Nc2ccc([N+](=O)[O-])cc2)CCCCC1 | 2 - 4 | 47.64% | 2.41 ng/mL | Active | 15 mm | 13.14% | inactive | inactive | inactive | 16 mm | 2680 µM (≈ 1020 µg/mL) | inactive | 22.09% | 2.74% | Active | 7.7 nM | inactive | 14.2 nM | 33.98%
O=C(OC1(C(=O)Nc2ccc([N+](=O)[O-])cc2)CCCCC1)C(O)c1ccccc1 (centres undefined) | 2 - 4 | 53.64% | 2.47 ng/mL | Active | 14 mm | 23.42% | inactive | inactive | inactive | 16 mm | 2570 µM (≈ 1020 µg/mL) | inactive | 30.785% | 3.14% | Active | 5.01 nM | inactive | 7.7 nM | 53.129%
O=C(OC1(C(=O)Nc2ccc([N+](=O)[O-])cc2)CCCCC1)c1ccc([N+](=O)[O-])cc1 | 2 - 4 | 50.68% | 2.44 ng/mL | Active |  | 25.02% |  |  |  |  |  |  | 20.439% | 1.95% | Active | 8.7 nM |  | 14.1 nM | 44.505%

Reference: ChEMBL document CHEMBL4390662, “Design, synthesis and biological evaluation of novel α-acyloxy carboxamides via Passerini reaction as caspase 3/7 activators” (Eur J Med Chem, 2019)
